Some results are limits rather than exact numbers.

For data set [1], the system named is post-treatment tumors. The following applies: responders; cited from earlier work.
For data set [2], the system named is B16F10-hPD-L1 tumor. The data set can be described thus: Antitumor efficacy in B16F10-hPD-L1 tumor-bearing C57BL/6 mice. Format: in vivo.
Data set [3] concerns PD-L1. The following applies: cited from earlier work.
In data set [4] the test system is MC38 tumor. The data set can be described thus: Antitumor efficacy in MC38 colon tumor-bearing mice. Format: in vivo, C57BL/6 mice. A digest of the protocol: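 Mice were female C57BL/6, 5–6 wk old. MC38 cells (3 × 10⁶) were injected s.c. into the right abdomen; mice were randomised at 50–70 mm³. Test compound (10 or 15 mg/kg) was given i.p. every 2 d in saline with 8% ethanol and 8% glycerin. Atezolizumab (10 mg/kg) was given i.v. every 3 d. Calipers were read every 2 d; volume = 1/2 × L × W². Mice were sacrificed after 7 doses. Body weight was followed; growth inhibition was computed against vehicle and predose volumes.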

Data set [5] deals with spleen T lymphocyte markers. The data set can be described thus: Immunohistochemistry of spleen from treated tumor-bearing mice. It counts as in vivo. As to conditions: IHC, 15 mg/kg, vs vehicle. The procedure, abridged: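 Spleens came from tumour-bearing mice treated with 15 mg/kg test compound or vehicle. Sections (4 µm) of 4% PFA-fixed, paraffin-embedded tissue were stained overnight at 4°C with anti-CD4, CD8 and FoxP3. HRP secondary was applied for 30 min, then DAB. Positive particles were counted per field (n = 5); mean ± SEM, unpaired t test.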

The subject of data set [6] is B16F10-hPD-L1 tumor tissue. The data set can be described thus: RNA-seq of B16F10-hPD-L1 tumor tissue. Format: in vivo, mice. As to conditions: 15 mg/kg vs vehicle.
Data set [7] in a line: Stability assay in human blood plasma. It counts as in vitro ADME. A digest of the protocol: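 Test compound at 2 µM was incubated in human plasma at 37°C. Duplicate samples were taken at 0, 10, 30, 60 and 120 min. Reactions were stopped with 50% ACN/MeOH containing tolbutamide and labetalol (200 ng/mL each).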
Data set [8] is classed as in vivo, mice. A digest of the protocol:
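Female C57BL/6 mice bearing subcutaneous B16F10-hPD-L1 tumours were randomised and dosed daily for 1 wk with vehicle, 15 mg/kg or 50 mg/kg test compound. On day 7 after the first dose, serum GOT, GPT, ALP and ALB were measured on an automatic dry-type biochemical analyser. Deaths and toxic effects were recorded during the study.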

The subject of data set [9] is splenic lymphocytes. It counts as in vivo, mice. As to conditions: 15 mg/kg, vs vehicle. The procedure, abridged: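 B16F10-hPD-L1 (5 × 10⁶ s.c.) mice received 15 mg/kg test compound i.p. every 2 d or vehicle. Spleens were taken at day 24, meshed through 70 µm, ACK-lysed, and 1 × 10⁶ cells were stained for CD3, CD4, CD8 and perforin. For intracellular cytokines, 2 × 10⁶ cells were stimulated with activation cocktail (1:500) plus brefeldin A (1:1000) for 3–4 h at 37°C, then stained for CD3, CD4, IFN-γ and TNF-α. Data are mean ± SEM; unpaired t test.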

The subject of data set [10] is CD4+ T cells cocultured with NCI-H1975 cells. The data set is described as follows: T cell response assay, CD4+ T cells cocultured with NCI-H1975 cells. As to conditions: 48 h coculture, ELISA. It counts as cell-based, human. A digest of the protocol: (§1)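 Human CD4⁺ T blasts were expanded ~7 d with IL-2 (100 IU/mL) and CD3/CD28 beads (1:1), then frozen. Target cells (NCI-H1975, HEK293T-hPD-L1 or PD-L1-negative HEK293T; 10,000/well) adhered for 24 h. T cells (2 × 10⁴; E:T 2:1) were added with or without test compound or atezolizumab in complete RPMI-1640 for 48 h at 37°C, 5% CO₂. Supernatant IFN-γ and TNF-α were measured by ELISA.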
For orientation: An ELISA detects its analyte on a solid surface through an enzyme-linked reagent.

Data set [11] relates to CD4+ T cells cocultured with hPD-L1 overexpressed HEK293T cells. The data set can be described thus: T cell response assay, CD4+ T cells cocultured with HEK293T-hPD-L1 cells. As to conditions: 48 h coculture. Format: cell-based, human. A digest of the protocol:
as §1

The subject of data set [12] is tumor-infiltrating lymphocytes (TILs). The data set is described as follows: Flow cytometry of tumor-infiltrating lymphocytes from B16F10-hPD-L1 tumors. It counts as in vivo, mice. As to conditions: 15 mg/kg. The procedure, abridged: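 Tumours from B16F10-hPD-L1 mice treated with 15 mg/kg test compound or vehicle were minced and digested for 45 min at 37°C in collagenase IV (200 U/mL) plus DNase I (40 U/mL). They were then treated with EDTA for 5 min at 37°C and strained at 70 µm. Cells were stained for CD3, CD4, CD8, perforin and granzyme B and analysed by flow cytometry; mean ± SEM, unpaired t test.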
For orientation: A flow cytometer gives signals particle by particle.

In data set [13] the test system is B16F10-hPD-L1 tumor tissue. The data set can be described thus: Immunohistochemistry of B16F10-hPD-L1 tumor tissue. As to conditions: IHC, 15 mg/kg, vs vehicle. Format: in vivo, mice. The procedure, abridged:
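Tumours came from B16F10-hPD-L1-bearing C57BL/6 mice given 15 mg/kg test compound or vehicle. Sections (4 µm) of 4% PFA-fixed, paraffin-embedded tissue were incubated with anti-FoxP3, anti-CD4 and anti-CD8 overnight at 4°C. HRP secondary was applied for 30 min, followed by DAB. Positive particles were counted per field.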

The test system of data set [14] is CD4+ T cells cocultured with PD-L1-negative HEK293T cells. Format: cell-based, human. As to conditions: coculture with PD-L1-negative HEK293T cells, 48 h. A digest of the protocol: as §1
Data set [15] deals with Jurkat cells. The data set can be described thus: Cell toxicity on Jurkat cells during flow cytometric experiments. The following applies: concentration up to 50 μM. It counts as cell-based.
Data set [16] concerns the target murine PD-L1 protein (Mus musculus, UniProt Q9EP73). The data set can be described thus: SPR binding affinity to murine PD-L1. A digest of the protocol:
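SPR running buffer was 1.05× PBS (pH 7.4) with 5% DMSO, at 25°C and 30 µL/min. DMSO solvent correction used 8 standards (4.5–5.8%). Test compound (10 mM DMSO stock) was diluted to 100–3.125 µM plus a 0 µM blank. Each cycle had 90 s injection, 120 s dissociation and 30 s buffer carryover check. Kd came from a global steady-state fit.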
For orientation: In SPR one partner is held on a chip, and binding of the other changes the refractive index at the surface.

The subject of data set [17] is CD4+ T cells cultured alone. The data set is described as follows: T cell response assay, prestimulated T cells cultured alone. Format: cell-based, human. As to conditions: T-lymphocytes cultured alone, 48 h. A digest of the protocol:
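Prestimulated human CD4⁺ T cells (IL-2 100 IU/mL, CD3/CD28 beads 1:1, ~7 d expansion) were cultured alone (2 × 10⁴) with or without test compound for 48 h at 37°C, 5% CO₂. Supernatant IFN-γ and TNF-α were measured by ELISA.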

Where [18] appears, read: 15 and 50 mg/kg daily, day 7, vs control.
Setting [19] is: flow cytometry and IHC, vs vehicle.

Sequence of murine PD-L1 protein (Q9EP73 19-290): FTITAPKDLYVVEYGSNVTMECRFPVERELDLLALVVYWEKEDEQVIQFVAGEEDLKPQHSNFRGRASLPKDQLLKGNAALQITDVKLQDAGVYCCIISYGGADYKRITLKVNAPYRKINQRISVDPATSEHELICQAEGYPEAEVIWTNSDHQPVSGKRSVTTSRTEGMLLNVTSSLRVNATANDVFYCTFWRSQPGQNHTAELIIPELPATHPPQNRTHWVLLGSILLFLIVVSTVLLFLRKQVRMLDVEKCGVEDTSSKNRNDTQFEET

Take “Atezolizumab: anti-PD-L1 antibody, positive control [reference compound]”: in [1], the “cytokines production such as IFN-γ and TNF-α” value was “increased”. The molecule further came in with a tumor growth inhibition in data set [2] (10 mg/kg tail vein injection every 3 d) of 66.1%.

For the molecule `C[C@@H](O)[C@H](NC(=O)N[C@@H](CC(N)=O)c1nc([C@@H](N)CO)no1)C(=O)O` [CA-170], in data set [3], the “direct binding to PD-L1” value is “no direct binding”.

Usually Kd stands for a measure of binding affinity in units of concentration. A higher Kd goes with a looser complex. For the molecule `NC(=O)c1ccccc1NC(=O)c1ccc(-c2ccccc2)cc1` [APBC, N-[2-(aminocarbonyl)phenyl][1,1′-biphenyl]-4-carboxamide], the “growth of colon tumors” value in [4] (10 mg/kg, after 7 times of treatment) is on record as “inhibited significantly”. Also, the “effect on body weight” value in data set [4] (during the treatment period) is “no significant effect”. Further, in data set [5], the “density of CD4+ T lymphocytes in the spleen” value is listed as “considerably higher density”, the “density of CD8+ T lymphocytes in the spleen” value is “considerably higher density” and the “expression of FoxP3 in the spleen” value was “no significant changes”. In data set [6] (CIBERSORTx, P< 0.05), the “infiltration of CD8+ T cells in the tumor” value was “significant higher infiltration”. Besides, in data set [6] (GSEA), the “immune pathways (antigen processing and presentation, T-cell receptor signaling, TNF signaling, Th1 and Th2 cell differentiation)” value is “markedly upregulated”; the “pathways related to Glycolysis or MAPK signaling pathway” value is “markedly downregulated”. Moreover, the blood plasma stability entry in data set [7] was “relatively good”. Further, in data set [8] (1-wk, daily up to 50 mg/kg), the drug-related deaths result was “no drug-related deaths”, the drug-related toxic effects result is given as “no drug-related toxic effects observed” and the tolerability entry is “well tolerated”. Also, in data set [8] (setting [18]), the “serum level of ALB” value was “no significant changes” and the “serum level of ALP” value was “no significant changes”. In data set [8] (daily, up to 50 mg/kg, day 7), the “serum level of GOT” value was “tendency to considerable decrease” and the “serum level of GPT” value is listed as “tendency to considerable decrease”. The “toxicity in murine models” value in data set [8] (up to 50 mg/kg) was “no observable toxicity”. For the same molecule, in [9] (P < 0.001), the “percentage of CD3+ CD4+ T lymphocytes in the spleen” value is on record as “significantly increased”, the “percentage of CD3+ CD8+ T lymphocytes in the spleen” value is on record as “significantly increased” and the “percentage of CD3+ T lymphocytes in the spleen” value is on record as “significantly increased”. In data set [9] (spleen), the “percentage of IFN-γ producing CD4+ T cells” value is given as “extremely significant increase” and the “percentage of TNF-α producing CD4+ T cells” value is given as “extremely significant increase”. The “perforin production from CD3+ cells” value in data set [9] (spleen, P< 0.01) was “significantly increased”. Besides, in data set [10], the IFN-γ level result is on record as “dose dependent increase” and the TNF-α level entry is “dose dependent increase”. In [11] (10 µM), this molecule gave a TNF-α level increase of 41.8%. Besides, in data set [11] (50 μM), the TNF-α production increase turned out to be 86.6%. In [12] (TILs, vs controls), the “GzmB expression in CD3+ T cells of tumors” value is recorded as “markedly elevated” and the “perforin expression in CD3+ T cells of tumors” value is listed as “markedly elevated”. Also, in data set [12] (setting [19]), the “CD4+ T-cell population in tumors” value is given as “significantly increased” and the “CD8+ T-cell population in tumors” value is recorded as “significantly increased”. In addition, the “FoxP3 expression levels within tumors” value in data set [13] was “did not significantly change”. Besides, the “IFN-γ and TNF-α production” value in [14] is “did not significantly affect”. For the same molecule, the cell toxicity result in data set [15] is listed as “not observed”. Further, the Kd in [16] was greater than 100 µM. Besides, the “IFN-γ and TNF-α production” value in data set [17] was “did not significantly affect”. Besides, the tumor growth inhibition in [2] (10 mg/kg intraperitoneal every 2 d, 8 treatments) is 62.1%. Further, the “treated animals almost tumor free” value in [2] (15 mg/kg intraperitoneal every 2 d) is listed as 4 of 10. The molecule further yielded a tumor growth inhibition in [2] (15 mg/kg intraperitoneal every 2 d, 8 treatments) of 82.2%. For the same molecule, the “spleen (splenomegaly / spleen weight)” value in data set [2] (day 24 after tumor inoculation, vs vehicle group with splenomegaly) is recorded as “normal spleens”.

The values are drawn from PMC7851350 (Neoplasia (New York, N.Y.), 2021).
